mIAP inh = mouse IAP inhibition. AID 2806. purified mouse IAP, CDP-Star luminescence, 30 min. inhibition, % at 10 µM. hit rate 0.2% among 330,000;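 active = inhibition of at least 40% at 10 µM in the primary screen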
bIAP act = increases bovine intestinal alkaline phosphatase activity; hit rate 0.17% among 200,000; purified bovine IAP, CDP-star luminescence, 30 min; active compounds read high; fold of DMSO-control signal, blank-subtracted; activation factor at 20 µM;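 active = activation factor of 2 or more at 20 µM, a signal rise over negative controls twice the positive control's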
hIAP activ = human IAP activation; P09923; purified human IAP, CDP-Star luminescence, 30 min; active compounds read high; 1 = vehicle-only enzyme, 0 = enzyme-free background; activation factor at 10 µM; hit rate 0.16% among 330,000;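 active = activation factor of the enzyme at least 2-fold when tested at 20 µM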
Target sequence (P09923 whole entry, looked up): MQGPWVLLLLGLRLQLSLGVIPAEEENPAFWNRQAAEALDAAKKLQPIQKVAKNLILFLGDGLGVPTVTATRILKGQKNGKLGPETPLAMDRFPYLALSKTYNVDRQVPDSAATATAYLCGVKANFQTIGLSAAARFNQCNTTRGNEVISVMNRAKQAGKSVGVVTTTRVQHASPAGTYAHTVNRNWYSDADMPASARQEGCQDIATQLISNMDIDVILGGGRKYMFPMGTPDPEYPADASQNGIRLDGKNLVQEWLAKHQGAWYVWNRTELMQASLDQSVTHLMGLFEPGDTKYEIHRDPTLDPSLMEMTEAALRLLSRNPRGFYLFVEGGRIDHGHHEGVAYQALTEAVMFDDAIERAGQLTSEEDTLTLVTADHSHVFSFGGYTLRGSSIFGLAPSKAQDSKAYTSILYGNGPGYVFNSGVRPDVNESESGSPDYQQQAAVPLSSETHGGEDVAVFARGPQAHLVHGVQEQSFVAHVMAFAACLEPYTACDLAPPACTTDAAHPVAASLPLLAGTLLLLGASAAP
bIAP inhibitor = intestinal alkaline phosphatase (bovine) inhibition. purified bovine IAP, CDP-star luminescence, 30 min. inhibition, % at 20 µM. 190,000 tested, under 10 active. AID 1019;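 active = over 50% inhibition of intestinal alkaline phosphatase at 20 µM in the single-dose screen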
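Incubation: 30 min reaction at room temperature / Material: purified bovine intestinal alkaline phosphatase (IAP) enzyme / Input: enzyme at 1/65,000,000 dilution / Dosing: 20 µM single dose / Signal: CDP-star luminescence signal / Reagent: CDP-star chemiluminescent phosphatase substrate, 30 µM final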
hIAP block = blocks human intestinal alkaline phosphatase. inhibition, % at 10 µM. purified IAP, CDP-Star luminescence, 30 min. hit rate 0.12% among 330,000. AID 2544;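 active = inhibition reaching a set limit with compound at 10 µM in the primary screen, cut at about 35% in these data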
mIAP activ = mouse IAP activation. AID 2805. muIAP, CDP-Star luminescence, 30 min; active compounds read high; 1 = vehicle-only enzyme signal, 0 = enzyme-free wells. activation factor at 10 µM. hit rate 0.24% among 330,000;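 active = activation factor of at least 2 at 20 µM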
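Assay system: mouse IAP enzyme; reagent: chemiluminescent substrate CDP-Star; dosing: test compounds delivered from DMSO solution; schedule: 30 min at room temperature; measured by: luminescence from enzymatic CDP-Star hydrolysis; controls: DMSO-only wells and no-enzyme negative control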
hIAP act confirm = human IAP activation confirmation; shares compounds with hIAP activ; purified IAP, CDP-Star luminescence, 30 min; active compounds read low; activation (%Activity, negative = activation), % at 8.3 µM; hit rate 10% among 880; AID 434926;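 active = at least twofold enzyme activation in any of six single-dose repeats, which the averaged readout prints as negative percent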
Each line names hits and unclear results; the compound was inactive in the other large screens (follow-up assays come after a bar, where shown). In the library only some 0.77% were active in any assay of this set; here they are far more common.

CN(CC(=O)Nc1ccccc1Br)C(=O)c1cc2c(s1)CCCCC2	none (no result: bIAP act, bIAP inhibitor)
Cc1ccccc1-c1nnc(NC(=O)c2cc3ccccc3oc2=O)s1	none (no result: mIAP inh, hIAP activ, hIAP block, mIAP activ)
C=CCN1C(=O)C2(NNc3ccccc3O2)c2ccccc21 (stereo unspecified)	bIAP act 3.9, hIAP activ 6.7 | hIAP act confirm -93
Cc1ccc(OCC(=O)NNC(=O)c2cc(C)[nH]n2)cc1	none
CC(C)(O)[C@@H]1CC[C@@](C)(C2CC[C@]3(C)C2[C@H](O)CC2[C@@]4(C)CC[C@H](O)C(C)(C)C4[C@@H](O[C@H]4O[C@@H](CO)[C@H](O)[C@@H](O)[C@@H]4O[C@@H]4O[C@H](CO)[C@@H](O)[C@H](O)[C@H]4O)C[C@]23C)O1 (stereo in doubt)	none (no result: bIAP act, bIAP inhibitor)
CCOC(=O)C1CCCN(C(=O)c2cccc(S(=O)(=O)N(Cc3ccccc3)c3ccccc3OC)c2)C1 (stereo unspecified)	none (no result: bIAP act, bIAP inhibitor)
O=C(CN1CCN(C(=O)C2COc3ccccc3O2)CC1)Nc1ccccc1 (stereo unspecified)	hIAP block 40 (no result: bIAP act, bIAP inhibitor) | hIAP act confirm inactive
CCCOC(=O)c1ccc(Oc2c(-c3ccc(O)cc3O)n[nH]c2C)cc1	hIAP activ 2.32 | hIAP act confirm inactive
Cc1ccc(N(CCC#N)C(=O)COC(=O)C2=COCCO2)cc1	none (no result: bIAP act, bIAP inhibitor)
COc1ccccc1C(=O)NC(=O)COC(=O)Cn1[nH]c(=O)c2ccccc2c1=O	none (no result: bIAP act, bIAP inhibitor)
Cc1ccc(SCCNC(=S)Nc2cc(C)ccc2C)cc1	none (no result: bIAP inhibitor)
CCc1ccc(N=C2N=C(N)c3ccccc32)cc1	hIAP block 38 | hIAP act confirm inactive
CCOC(=O)C1CCCN(C(=S)NC(=O)/C=C/c2ccc(F)cc2)C1 (stereo unspecified)	hIAP block 39 (no result: bIAP act, bIAP inhibitor) | hIAP act confirm inactive
N#Cc1c(-c2ccccc2)nc(N2CCOCC2)[nH]c1=O	hIAP block 38 | hIAP act confirm inactive
COc1ccccc1/C=C/C=N/n1c(-c2n[nH]c3c2CCC3)n[nH]c1=S	hIAP activ 2 (no result: bIAP act, bIAP inhibitor) | hIAP act confirm inactive
Cn1c(CNc2ccc(Cl)cc2)nc2ccccc21	none
S=C(NCCCc1ccccc1)Nc1ccccc1Cl	mIAP activ 2.6
Cn1cnc(S(=O)(=O)Nc2ccc(Cl)c(C(F)(F)F)c2)c1	none (no result: bIAP act, bIAP inhibitor)
COc1ccc2nc3cc(Cl)ccc3c(Nc3cc(CN4CCCC4)c(O)c(CN4CCCC4)c3)c2n1	hIAP block 43.2 (no result: bIAP act, bIAP inhibitor) | hIAP act confirm -60.1
COc1ccc(/C=C/CN2CCC(n3nccc3NC(=O)C3CCCC3)CC2)cc1	hIAP activ 2.1 (no result: bIAP act, bIAP inhibitor) | hIAP act confirm inactive
CN(C)c1ccc(N=Nc2ccccc2C(=O)OCC(=O)NC2CCCC2)cc1	hIAP block 40 | hIAP act confirm inactive
COc1ccc(NC(=O)C2CCC(CNc3c(N4CCC(C)CC4)c(=O)c3=O)CC2)cc1OC (stereo unspecified)	bIAP act 3.1
CCOc1ccccc1C(=O)NC1CC2CCCC(C1)N2Cc1nnnn1Cc1ccco1 (stereo unspecified)	none
O=C(/C=C/c1ccc(O)cc1)c1ccc(NC2=C(N3CCCCC3)C(=O)c3ccccc3C2=O)cc1	hIAP block 35 | hIAP act confirm inactive
Cc1cc(C)n(C(=O)CN2C(=O)CCC2=O)n1	none
CCCNC(=S)NNC(=O)c1cc(C2CC2)nc2ccccc12	hIAP activ 2.2 (no result: bIAP act, bIAP inhibitor) | hIAP act confirm inactive
CCN(CCNC(=O)C1CCN(Cc2nc(-c3ccc(Cl)cc3)oc2C)CC1)c1ccccc1	none
CCOc1ccc(CCNC(=O)c2cc(-c3ccccc3)c(N3CCOCC3)s2)cc1OCC	hIAP activ 2.5, mIAP activ 2.2 (no result: bIAP act, bIAP inhibitor) | hIAP act confirm inactive
CCOC(=O)C1=CN(Cc2ccco2)S(=O)(=O)NC1c1ccc(F)c(Cl)c1 (stereo unspecified)	none (no result: bIAP act, hIAP activ, bIAP inhibitor, hIAP block)
Nc1nnc(Cc2ccccc2)s1	none
Cc1cccc(-n2ncc3c(NNC(=O)c4ccco4)ncnc32)c1	hIAP activ 3.5 (no result: bIAP act, bIAP inhibitor) | hIAP act confirm -74
Cc1cccc(CN2CCC(C(=O)Nc3cccc(-c4cccc(F)c4)c3)CC2)n1	none (no result: bIAP act, bIAP inhibitor)
CC(C)CNC(=S)NC(=O)c1csc([N+](=O)[O-])c1	none (no result: bIAP act, bIAP inhibitor)
COc1cccc(C(=O)NCC(=O)NNc2ncnc(N)c2[N+](=O)[O-])c1	hIAP activ 2.7 | hIAP act confirm inactive
